KCNK9 inh – inhibitors of human KCNK9 two-pore domain potassium channel; AID 488922; HEK293 KCNK9, FluxOR thallium flux fluorescence; stronger effect = lower value; B-score at 10 µM; actives 1.2% (n = 310,000);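 active means ratio B-score over 3 SD below the library mean, with starting fluorescence within 5 SD of its mean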;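 further: negative B-score means less thallium flux so channel inhibition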
KCNQ1 act – human KCNQ1 channel potentiation or activation. P51787. CHO-K1 KCNQ1, thallium flux FluxOR fluorescence; stronger effect = higher value. B-score at 10 µM. actives 0.35% (n = 310,000). AID 2648;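 active means fluorescence ratio B-score, a plate-corrected score, at least three library SD, with initial intensity B-score within 5 SD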
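Assay system: CHO-K1 cells stably expressing KCNQ1; Medium: assay buffer with matched DMSO; Also added: K+/Tl+ depolarizing stimulus; Dosing: single dose; Timing: dye 90 min, compound 20 min, room temperature; Measured by: kinetic FluxOR thallium fluorescence, 10-s 1-Hz baseline, 110-s post-stimulus read; Read-out: peak-minus-minimum fluorescence over initial fluorescence, negative-control normalized, B-scored.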
KCNQ1 inh – human KCNQ1 channel inhibition. P51787. CHO-K1 KCNQ1, FluxOR thallium flux fluorescence; stronger effect = higher value. B-score at 10 µM. actives 1.3% (n = 310,000). AID 2642;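 active means compounds whose thallium flux B-score, printed positive for inhibition, exceeds three library SD while starting fluorescence stays within three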;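 further: channel opened by potassium depolarization with thallium stimulus after 20 min compound exposure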
KCNK3 inh – human KCNK3 channel inhibition, primary screen. CHO-KCNK3 thallium flux, FluxOR fluorescence; stronger effect = lower value. B-score at 10 µM. actives 0.84% (n = 340,000);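 active means B-score under library mean minus 4 SD, starting fluorescence ratio at most library mean plus 5 SD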;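 further: more negative B-score means stronger inhibition of thallium flux through KCNK3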
hERG protect – hERG (human) protection from proarrhythmic block | activation (rescue from dofetilide block), less the hit threshold, % at 10 µM | CHO-hERG, FluxOR thallium flux, dofetilide IC70 present | Q12809 | actives 0.51% (n = 310,000) | AID 1511;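 active means activation above the mean of controls blocked by dofetilide plus 5 SD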;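 further: thallium influx through hERG after potassium depolarization seen as dye fluorescence rise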
Kir21 inh – inhibitors of mouse Kir2.1 inward-rectifier potassium channel | P35561 | HEK293-Kir2.1, FluxOR thallium flux fluorescence; stronger effect = lower value | B-score at 10 µM | actives 0.85% (n = 310,000) | AID 1672;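 active means fluorescence ratio B-score at or below minus 3 SD of library scores, with starting-brightness B-score within 2 SD, cut at about -4.2 in these data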;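 further: channel flux triggered by added potassium and thallium sulfate stimulus; B-score of peak minus minimum fluorescence over baseline after thallium stimulus; more negative B-score means stronger Kir2.1 block with less thallium influx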
KCNK3 inh conf – confirmation of human KCNK3 two-pore domain potassium channel inhibitors | actives 99% (n = 2,400) | ratio percent of control, % at 10 µM | shares compounds with KCNK3 inh | AID 651638 | CHO-KCNK3 thallium flux, FluxOR fluorescence; 0% buffer, 100% carvedilol maximal block;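 active means ratio percent of control, averaged over triplicates, above buffer control mean plus 5 SD, cut at about 64% in these data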;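 further: ratio is the fluorescence rise from min to max over baseline after thallium stimulus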
KCNK3 noninduced – counter-screen for KCNK3 inhibitors: effect in non-induced cells | thallium flux ratio (lower = more inhibition) at 10 µM | actives 40% (n = 2,400) | shares compounds with KCNK3 inh | non-induced KCNK3 parental cells, FluxOR thallium flux; stronger effect = lower value;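 active means thallium flux ratio, averaged over three wells, more than 5 SD below the buffer control mean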;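 further: host cells are CHO cells without KCNK3 induction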
Numbers stand for hits; – = inactive; · = no result given. A selection: hits, their analogues and other compounds. The true share with any hit is near 3.7%.

SMILES	KCNK9 inh	KCNQ1 act	KCNQ1 inh	KCNK3 inh	hERG protect	Kir21 inh	KCNK3 inh conf	KCNK3 noninduced
O=C(N[C@@H](c1ccccc1)[C@@H]1C[C@H]1C(=O)O)OCc1ccccc1	–	–	–	–	–	–	·	·
COc1ccc(S(=O)(=O)N2CCCCC2C)cc1 (stereo unspecified)	–	–	–	–	–	–	·	·
O=C(Nc1cccc(NC(=O)c2ccccc2Cl)c1)c1ccc(F)cc1	–	–	–	-9.33	–	–	95.3	–
CSc1ccccc1NC(=O)Cc1ccccc1	–	–	–	–	–	–	·	·
CC(C)=CC(=O)Nc1nnc(-c2ccccc2C)s1	–	–	–	–	–	–	·	·
Cc1cccc(C(=O)N2c3ccccc3C(=O)OC2c2ccc3c(c2)OCO3)c1 (stereo unspecified)	–	–	–	–	–	–	·	·
Cc1[nH]c2ccccc2c1SCCNC(=O)c1ccc(Br)o1	–	–	–	-8.96	–	–	97.3	–
COc1ccc(CCNc2ncnc3c2oc2ccccc23)cc1OC	–	–	–	–	–	–	·	·
CC[C@H](C)/C=C(C)/C=C/C1=CC2=CC(=O)[C@]3(C)OC(=O)[C@@H](C(C)=O)[C@@H]3C2=CO1	–	–	6	-9	–	–	122	0.078
C=CCn1c(SCC(=O)Nc2ccc(C(=O)O)cc2)nnc1-c1cccnc1	–	–	–	–	–	–	·	·
